Measurements: ChEMBL document CHEMBL4130579, “Sulfur-Containing Aristoloxazines and Other Constituents of the Roots of Aristolochia orbicularis” (2017)
Values after ≈ are worked out from the molar mass of the structure shown. Active and inactive are the calls of the source. The rule behind the calls is not given here.

How the values were obtained:
Staphylococcus aureus [1] = assay: Antibacterial activity against methicillin-resistant Staphylococcus aureus ATCC 33591 after 24 hrs by broth microdilution method; format: functional; conditions: ATCC 33591, 24 h
Summary of the method: (§1)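 Strains were kept on Mueller-Hinton agar at 4 °C and grown in MH broth at 37 °C for 18 h. Broth microdilution followed NCCLS, with serial dilutions over 0.125–128 μg/mL and an inoculum of 10^5 CFU/mL set by the 0.5 McFarland standard. Plates were incubated at 37 °C for 24 h, then p-iodonitrotetrazolium violet (0.5 mg/mL) was added. MIC was the lowest concentration without red colour.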

Staphylococcus aureus [2] = assay: Antibacterial activity against methicillin-resistant Staphylococcus aureus ATCC 43300 after 24 hrs by broth microdilution method; format: functional; conditions: ATCC 43300, 24 h; summary of the method: as §1
Staphylococcus aureus [3] = assay: Antibacterial activity against methicillin-sensitive Staphylococcus aureus ATCC 6358 after 24 hrs by broth microdilution method; format: functional; conditions: ATCC 6358, 24 h; summary of the method: as §1
Staphylococcus aureus [4] = assay: Antibacterial activity against beta-lactamase producing methicillin-resistant Staphylococcus aureus ATCC 11632 after 24 hrs by broth microdilution method; format: functional; conditions: ATCC 11632, 24 h; summary of the method: as §1
Aspergillus niger = assay: Antifungal activity against Aspergillus niger ATCC 10335 after 24 hrs by agar dilution method; format: functional; conditions: ATCC 10335, 24 h
Summary of the method: (§2)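 Agar dilution on Sabouraud glucose agar with 2-fold dilutions from 128 to 0.5 μg/mL and final DMSO below 2% (v/v). Inocula were spotted with a 0.005 mL loop: C. albicans at 10^5 cells/mL and filamentous fungi at 10^6 spores/mL. Plates were incubated at 29 °C in duplicate, for 24 h (C. albicans, A. niger) or 72 h (dermatophytes).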

[5] = test system: Trichophyton mentagrophytes; assay: Antifungal activity against Trichophyton mentagrophytes ATCC 28185 after 72 hrs by agar dilution method; format: functional; conditions: ATCC 28185, 72 h; summary of the method: as §2
Trichophyton rubrum = assay: Antifungal activity against Trichophyton rubrum ATCC 28188 after 72 hrs by agar dilution method; format: functional; conditions: ATCC 28188, 72 h; summary of the method: as §2
Candida albicans = assay: Antifungal activity against Candida albicans ATCC 10231 after 24 hrs by agar dilution method; format: functional; summary of the method: as §2
Escherichia coli = assay: Antibacterial activity against Escherichia coli ATCC 25922 at 128 ug/ml after 24 hrs by broth microdilution method; format: functional, organism-based
Summary of the method: (§3)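 Strains kept on Mueller-Hinton agar at 4 °C, grown in MH broth at 37 °C for 18 h before testing. NCCLS standard broth microdilution, serial dilution over 0.125−128 μg/mL. Inoculum set to 10^5 CFU/mL by 0.5 McFarland standard. Plates incubated at 37 °C for 24 h, then p-iodonitrotetrazolium violet (0.5 mg/mL) added. Red colour marks viable cells; growth at the top concentration scored.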

Proteus mirabilis = assay: Antibacterial activity against Proteus mirabilis ATCC 43071 at 128 ug/ml after 24 hrs by broth microdilution method; format: functional, organism-based; summary of the method: as §3
Salmonella typhi = assay: Antibacterial activity against Salmonella typhi ATCC 06539 at 128 ug/ml after 24 hrs by broth microdilution method; format: functional, organism-based; conditions: Salmonella enterica subsp. enterica serovar Typhi; summary of the method: as §3

Compound	MIC (Staphylococcus aureus [1]) [µg/mL]	MIC (Staphylococcus aureus [2]) [µg/mL]	MIC (Staphylococcus aureus [3]) [µg/mL]	MIC (Staphylococcus aureus [4]) [µg/mL]	MIC (Aspergillus niger) [µg/mL]	MIC [5] [µg/mL]	MIC (Trichophyton rubrum) [µg/mL]	MIC (Candida albicans) [µg/mL]	Activity (Escherichia coli)	Activity (Proteus mirabilis)	MIC (Candida albicans; ATCC 10231, 24 h) [µg/mL]	Activity (Salmonella typhi)
CC1(C)S[C@@H]2[C@H](NC(=O)[C@H](N)c3ccccc3)C(=O)N2[C@H]1C(=O)O [AMPICILLIN]	128 (≈ 366 µM)	128 (≈ 366 µM)	2 (≈ 5.72 µM)	64 (≈ 183 µM)								
Cc1onc(-c2ccccc2)c1C(=O)N[C@@H]1C(=O)N2[C@@H]1SC(C)(C)[C@@H]2C(=O)O [OXACILLIN]	128 (≈ 319 µM)	128 (≈ 319 µM)	2 (≈ 4.98 µM)	32 (≈ 79.7 µM)								
Clc1ccc(COC(Cn2ccnc2)c2ccc(Cl)cc2Cl)c(Cl)c1 (configuration not stated) [MICONAZOLE]					16 (≈ 38.4 µM)	2 (≈ 4.81 µM)	2 (≈ 4.81 µM)					
NYSTATIN								8				
COc1cc2c(=O)onc3c2c(c1OC)-c1cccc(OC)c1[C@@H]3SCC(N)=O	0.25 (≈ 0.603 µM)	0.25 (≈ 0.603 µM)	0.5 (≈ 1.21 µM)	0.25 (≈ 0.603 µM)	25 (≈ 60.3 µM)	1 (≈ 2.41 µM)	1 (≈ 2.41 µM)		inactive	inactive	25 (≈ 60.3 µM)	inactive
O=C(N[C@H](CO)[C@H](O)c1ccc([N+](=O)[O-])cc1)C(Cl)Cl [CHLORAMPHENICOL]	2 (≈ 6.19 µM)	2 (≈ 6.19 µM)	1 (≈ 3.09 µM)	2 (≈ 6.19 µM)								
